# Mdm2 ligase inh – inhibitors of human Mdm2 E3 ubiquitin ligase. Q00987. cell-based MDM2 ubiquitination luciferase reporter, 2 h; 0 = plate control, 100 = twice control, blank-subtracted. signal enhancement, % at 5 µM. 210,000 compounds, 0.11% hits. AID 1230;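 active means signal enhancement of 30% or more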;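 further: luminescence tracks abundance of the self-degrading MDM2-luciferase fusion protein; higher signal means inhibition of MDM2 E3 ligase activity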
# Target sequence (Q00987 whole entry, looked up, the tested form may be a part): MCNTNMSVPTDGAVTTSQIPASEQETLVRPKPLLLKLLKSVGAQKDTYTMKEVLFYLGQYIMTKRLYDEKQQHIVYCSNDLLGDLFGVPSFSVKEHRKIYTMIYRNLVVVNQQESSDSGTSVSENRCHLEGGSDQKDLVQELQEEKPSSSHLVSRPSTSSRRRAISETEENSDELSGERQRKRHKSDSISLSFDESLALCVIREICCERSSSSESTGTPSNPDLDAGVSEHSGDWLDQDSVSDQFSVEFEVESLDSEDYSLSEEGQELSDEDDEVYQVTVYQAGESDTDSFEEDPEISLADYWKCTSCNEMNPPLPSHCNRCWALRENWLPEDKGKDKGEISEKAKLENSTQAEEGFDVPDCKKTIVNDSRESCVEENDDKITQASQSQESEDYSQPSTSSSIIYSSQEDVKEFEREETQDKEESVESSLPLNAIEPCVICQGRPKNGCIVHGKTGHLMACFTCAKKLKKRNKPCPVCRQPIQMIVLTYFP
#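 Buffer or medium: Cells held in DMEM | Assay system: Stable mammalian line carrying autodegrading MDM2–luciferase fusion reporter | Quantity: 2000 cells/well | Times: 4 h settle plus 2 h compound, 37 °C | Doses: One concentration, 5 µM, with 0.2% DMSO | Technique: Luminescence with SteadyLite reagent, 15 min at room temperature | Benchmarks: Plate controls and plate blanks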
# B2AR ag – activates human beta-2 adrenergic receptor causing internalization | P07550 | Am2.2-beta2AR cells, FAP receptor internalization, flow cytometry | response, % (concentration not given with the values) | 340,000 compounds, 0.43% hits;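 active means response above a set limit, near 3 SD of response in nonfluorescent compounds, cut at about 42% in these data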
# zVAD death inh – blocks zVAD induced death of L929 cells. L929 zVAD necroptosis rescue, ATP luminescence, 24 h; with zVAD 60 µM. 220,000 compounds, 0.38% hits. viability rescue, % at 10 µM;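 active means activation, scaled between plate controls, above about 75%, limit read from the data; inactive means activation under that limit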;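 further: 0% = zVAD with DMSO and 100% = DMSO alone without zVAD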
# TNF necrop inh – TNF-alpha cell death inhibition in Jurkat FADD-/- cells; activation (protection from cell death), % at 10 µM; 220,000 compounds, 0.068% hits; Jurkat FADD-/- TNF necroptosis rescue, ATP luminescence, 24 h; 0 = TNF only, 100 = no-TNF cells;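 active means activation, meaning protection from cell death, of at least 50% relative to plate controls; inactive means activation below 50%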;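 further: necroptosis triggered by 40 ng/mL TNF-alpha added together with compound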
# Dynein transport – blocks dynein driven cargo transport along microtubules | 3617.4 mouse cells, GR-EGFP nuclear translocation imaging; test concentration mostly 20 µM; stimulated with dexamethasone, 1 µM; active compounds read low | z-score, hits read low | 220,000 compounds, 0.47% hits;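 active means plate z-score of nuclear minus cytoplasmic receptor signal below a set negative limit, without overly bright fluorescence or cell loss, cut at about -3.5 in these data, passing the limit was not always enough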;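 further: z-score of nuclear minus cytoplasmic ring GR-EGFP intensity difference per well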
#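 Buffer or medium: tetracycline-free induction medium containing charcoal-stripped FBS / Reagent: dexamethasone agonist, 1.0 µM final, for 30 min / Technique: automated 10x imaging of fixed Hoechst-stained cells / Times: induction 48 h, compound 1 h, agonist 30 min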
# Beta2AR ag CP1 – activates human beta-2 adrenergic receptor; 1,100 compounds, 25% hits; shares compounds with B2AR ag; Am2.2-beta2AR cells, FAP surface receptor, flow cytometry; active compounds read low; percent response (surface receptor), % at 10 µM;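 active means surface receptor percent response at or below 58%, roughly 3 SD from nonfluorescent compounds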
# FAP fluor counter – fluorescence artifact in beta-2AR agonist FAP counterscreen | Am2.2 cells, FAP fluorogen flow cytometry; active compounds read low | calls only at 10 µM | 1,100 tested, under 10 active | shares compounds with B2AR ag;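 active means percent response below a set limit in fluorescence channel 1 and below 50% in channel 8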
# The depositor's hits bear a star; i = inactive; / = no result given. Most compounds without a hit are left out; they make up all but 0.97% or so of the library.
SMILES,Mdm2 ligase inh,B2AR ag,zVAD death inh,TNF necrop inh,Dynein transport,Beta2AR ag CP1,FAP fluor counter
Cc1ccc(S(=O)(=O)N2CCC(C(=O)Nc3nnc(-c4ccc(F)cc4)s3)CC2)cc1,-7,65*,1,1,-0.061,102,i
CCOC(=O)c1c(C)n(-c2ccccc2)c2ccc(O)cc12,5,0,3,1,-1.2,/,/
COc1ccccc1/C=N/NC(=O)c1nnn(-c2nonc2N)c1-c1cccs1,/,3,/,/,/,/,/
O=C(OCc1nnc(-c2ccccc2)o1)c1ccc(Cl)cc1,0,-1,0,0,-0.064,/,/
CCCC(=O)Nc1nc2ccc(OC)cc2s1,-24,-20,72,5,0.13,/,/
CSc1nc2sc3c(c2c2nnnn12)CC(C)(C)OC3,/,/,-1,-1,0.26,/,/
Cc1ccc(-n2nnnc2SCC(=O)Nc2nc(-c3ccc(F)cc3)cs2)cc1C,-18,-1,0,-2,0.045,/,/
CCn1c(C)cs/c1=N\S(=O)(=O)c1ccccc1,/,6,/,/,/,/,/
COC(=O)NC1(C(F)(F)F)C(=O)Nc2c1c(=O)n(C)c(=O)n2C (stereo unspecified),-33,59*,1,-1,-0.74,106,i
OC(C1=CC(=Cc2ccncc2)c2ccccc21)c1ccncc1 (stereo unspecified),/,-1,/,/,/,/,/
CC(C)c1nc2sc3c(NCc4ccccc4)ncnc3c2c2c1COC(C)(C)C2,-13,2,0,0,0.16,114,i
CCN1CCN(C(=O)c2ccc3c(c2)N(Cc2ccccc2)C(=O)c2ccccc2S3=O)CC1 (stereo unspecified),/,3,/,/,/,/,/
CCCc1ccc(OCc2nc(-c3ccc(NC(=O)c4ccco4)cc3)no2)cc1,-4,27,68,-1,-0.2,42*,i
COc1cccc(NC(=O)Cn2c(=O)n(-c3ccccc3)c(=O)c3oc4ccccc4c32)c1,14,-9,1,1,-0.3,/,/
O=S(=O)(c1cnc(Cl)c(Cl)c1)N1CCCc2ccccc21,-9,-1,0,0,-1.6,/,/
CCN(CCNCC(O)COc1ccccc1C(C)C)c1cccc(C)c1 (stereo unspecified),/,45*,/,/,/,126,i
Nc1ccccc1SSc1ccccc1N,/,1,0,-15,0.86,/,/
COC(=O)[C@@H](NC(=O)c1cc(COc2cncc(Cl)c2)on1)c1ccccc1,/,2,/,/,/,97,i
O=C(NCCN1CCOCC1)C1CCC(=O)N1Cc1ccc(F)cc1 (stereo unspecified),-6,3,0,0,0.28,/,/
CC(=O)Nc1ccc(S(=O)(=O)Nc2nc3ccccc3nc2Nc2ccc(N)cc2)cc1,/,4,0,-1,0.01,/,/
C[C@H](NCCc1ccc(O)cc1)[C@H](O)c1ccc(O)cc1,/,-3,/,/,/,124,i
Cc1ccc(CSCCNC(=O)c2ccc(NS(C)(=O)=O)cc2)cc1,-6,-5,6,1,-0.65,/,/
CN(C(=O)c1ccc(NC(=O)Cc2cccc(NC(=O)C3CCN(C(=O)C4CCCCC4)CC3)c2)cc1)C1CC1,/,-4,/,/,/,115,i
CN(C)/C=C/C(=O)c1ccc(Cl)cc1,2,-1,1,-5,0.025,/,/
COc1ccc(CNC(=O)C(c2ccncc2)N(C(=O)Cc2cccs2)c2ccccc2)cc1 (stereo unspecified),7,-17,-1,2,-0.2,/,/
SMILES,Mdm2 ligase inh,B2AR ag,zVAD death inh,TNF necrop inh,Dynein transport,Beta2AR ag CP1,FAP fluor counter
CCOC(=O)c1ccc(NC(=O)Cn2nnc(-c3ccccc3)n2)cc1,-14,64*,3,2,0.41,1.2*,i
O=C1C(Cl)=C(N2CCC(C(=O)O)CC2)C(=O)c2ccccc21,0,7,1,-11,-0.9,/,/
Cc1sc2nc(C(C)C)nc(SCC(=O)NC3CC3)c2c1C,/,-12,/,/,/,/,/
NC(=O)c1cc([N+](=O)[O-])cc2c1C=Cc1ccccc1O2,-7,1,2,0,-0.67,/,/
COc1cc(NS(=O)(=O)c2ccc(C)cc2)c2ncccc2c1,-15,31,51,-10,-0.47,/,/
CCOc1ccc(CNC(=O)c2ccc(NC(=O)C3=CSCCO3)cc2)cc1,/,105*,/,/,/,21*,i
O=S(=O)(c1ccccc1F)N1CCN(c2nc3ccccc3s2)CC1,-6,-4,2,1,0.52,/,/

# Screens deposited in PubChem by several laboratories.
